Data on 24 sequences can be found in the EternaBench riboswitch data.

What is called apparent Kd is the concentration giving half-maximal binding under the conditions of the assay.

The subject of this data set is MS2 coat protein. The data set is described as follows: apparent Kd, MS2 coat protein; higher = weaker binding; RNA-MaP array; FMN 200 µM where present. The method, boiled down: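 Designs on Illumina sequencing-chip clusters, transcribed by stalled E. coli RNA polymerase, were exposed to SNAP-549-labelled MS2 coat protein in doubling steps from 0.7 or 1.5 nM up to 3 µM, without and then with constant ligand. The buffer held 100 mM Tris-HCl pH 7.5, 80 mM KCl, 4 mM MgCl2, BSA, DTT, yeast tRNA and Tween-20. Apparent Kd values are medians of filtered per-cluster binding-curve fits to green signal normalised to red-channel RNA signal and control-cluster median Fmax.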

The mark [1] stands for this setting: designed as: OFF switch for flavin mononucleotide, no ligand.
Setting [2] is: ligand present: flavin mononucleotide, designed as: OFF switch for flavin mononucleotide.
Setting [3] is: designed as: ON switch for flavin mononucleotide, no ligand.
The mark [4] stands for this setting: ligand present: flavin mononucleotide, designed as: ON switch for flavin mononucleotide.

For the sequence “CUCAGCUCGUCAGGAUAUACGUCACUGCUUCGGCAGUGUGGUAAGAUCACAUGAGGAUCACCCAUGUAGAAGGGACGAGCUGAC”, the “apparent Kd” value under setting [1] was found to be 12.7 nM and the “apparent Kd” value under setting [2] came out at 316 nM.

For the sequence “CUAAAUCAUGUAGGAUAUGCAUGGCGAAGCUACGCAGAAGGACAUGAGGAUCACCCAUGUCUCUCCGUCUGCGAACAGACGGAG”, the “apparent Kd” value amounted to 19.6 nM under setting [1] and 104 nM under setting [2].

For the sequence “GUCAGCGCGUGAGGAUAUACAACACUGCUUCGGCAGUGUAUUAAGAUCACAUGAGGAUCACCCAUGUAGAAGGCACGAGCUGAU”, the “apparent Kd” value stood at 14 nM under setting [1] and 263 nM under setting [2].

Regarding “AUAAUUUUAUAAUUCUAUAUAUUCAGAAGGCAUAACAUGAGGAUCACCCAUGUAAAUUAAUGUUAUGAGGAUAUGAUUCGGUUA”, the “apparent Kd” value runs as follows: under setting [1], 13.9 nM; under setting [2], 67.3 nM.

In the case of “GCAGCCGAUGCAGGAUAUCAGCACGUGUAGUGCUGAGAAGGGCACAUGAGGAUCACCCAUGUGAUCAAUUAAUAUCGAUGCUGC”, the “apparent Kd” value amounted to 6.56 nM under setting [1] and 14.3 nM under setting [2].

Take “AUAGUAGAAGUGAGGAUAUCGUAGAUUUUAGGAAACGAGAAGGCACAUGAGGAUCACCCAUGUAAGAUGGAGGU”: the “apparent Kd” value reads like this: under setting [1], 280 nM; under setting [2], 298 nM.

For the sequence “AGCCACAGAGGAUAUACAUACAUCCAGUGGUAAAGAAUACUACAUGAGGAUCACCCAUGUAGAAGGCUGUGGCA”, the “apparent Kd” value reads like this: under setting [1], 25.3 nM; under setting [2], 145 nM.

With “ACGUGACGGAGCGCGAGUGGACGGAGAAGGCAGACAUGAGGAUCACCCAUGUGAGCCUGCUAUUCUGAGGAUAUCCGUCCGCAC”, the “apparent Kd” value was determined as 32.5 nM under setting [1] and 203 nM under setting [2].

As to “AAUAUGAGCUGGAAUAAACCUUGAACAUGAGGAUCACCCAUGUAGGAUAUCAGCACGAUAAGUGCUGAGAAGGACAACCAGCUC”, the “apparent Kd” value came to 13.6 nM under setting [1] and 15.3 nM under setting [2].

With “AAUUAGUGAGGAUAUACGGGAGGGAGGGAGGGAGGGAGGGAGUAGAAGGCACAUGAGGAUCACCCAUGUAAUUA”, the “apparent Kd” value is, setting by setting: under setting [1], 15.1 nM; under setting [2], 22.7 nM.

With “GUUAGUUAAGGAUAUACAGGGAGCCGCGGCGUCUCGCCGCAACAUGAGGAUCACCCAUGUAGAAGGUAGCCAUU”, the “apparent Kd” value reads like this: under setting [1], 31.3 nM; under setting [2], 66.6 nM.

On to “CUUCGACAUGAGGAUCACCCAUGUCAGGAUAUUGUGUAUCGGGUUUUUUACGGAAAGGCAAGAAGGGAUGUGUG”, for which the “apparent Kd” value under setting [1] was 29.7 nM and the “apparent Kd” value under setting [2] amounted to 24.8 nM.

As for “GUGUACAGAGGAUAUACAUAAGCUAGGAAACUAGCUACUUCACAUGAGGAUCACCCAUGUAGAAGGCUGUACAC”, the “apparent Kd” value is, setting by setting: under setting [1], 16.1 nM; under setting [2], 16.3 nM.

As for “GUUGCUUUCCGAGGAUAUUCUGGGCGUGGUUAUACAUGAGGAUCACCCAUGUGGCGGUUGCCUAGGGAGAAGGCGGGCUGCUUC”, the “apparent Kd” value came out at 20.3 nM under setting [3] and 17.9 nM under setting [4].

As for “CUUAUGUGAGGAUAUGUACAGAAAAAACUGGGUGUAACUGUACAGAAGGCACAUGAGGAUCACCCAUGUGCAUU”, the “apparent Kd” value by setting is: under setting [1], 59.9 nM; under setting [2], 57.1 nM.

Turning to “UGUGCAUCAGGAUAUAUGUGGCGACCGUGAGGUCGAAGGUUACAUGAGGAUCACCCAUGUAGAAGGGAUGUACU”, the “apparent Kd” value came out at 63.2 nM under setting [1] and 187 nM under setting [2].

For the sequence “AUGGAUACCACAGGAUAUGCCCGGGAUACCCGGGCAGAAGGGUGGUCCAUCCUAUGUAAAUACAUGAGGAUCACCCAUGUGUCC”, the “apparent Kd” value under setting [3] is 351 nM and the “apparent Kd” value under setting [4] turned out to be 257 nM.

For “CCCAAACUUGGGCUUGGCGGUGCAUAGGAUAUCCUUGGACAUGAGGAUCACCCAUGUACAACUGUGGAGAAGGGUGCAGGGCCU”, the “apparent Kd” value by setting is: under setting [3], 31.2 nM; under setting [4], 8.61 nM.

Take “UGCAUGGUAGGAUAUACGGAACAUUAGGGUUUGUUAUGUGGACAUGAGGAUCACCCAUGUAGAAGGGCCGUGCU”: the “apparent Kd” value runs as follows: under setting [1], 45.9 nM; under setting [2], 72.3 nM.

“AGAGUUUCGUUGUGACCCAUUCACAUGAGGAUCACCCAUGUAGAGGAUAUAAGUCACCACGGUACUUAGAAGGCUGCAGGUGUG”: the “apparent Kd” value under setting [1] was found to be 6.83 nM and the “apparent Kd” value under setting [2] is 12.5 nM.

On to “GCGUACAUCGGAGGAUAUCAUGUAAAUACAUGAGGAUCACCCAUGUCGAUGGAGACAUCGGAGAUUGAGAAGGCCGAUGUACCG”, for which the “apparent Kd” value is, setting by setting: under setting [3], 157 nM; under setting [4], 8.42 nM.

As for “UUUUAACAUGAGGAUCACCCAUGUGAGGAUAUCGAAAUUUAUAUUAAUAUUAAUAAAACGAGAAGGCACAUUUU”, the “apparent Kd” value is, setting by setting: under setting [1], 82.2 nM; under setting [2], 90.1 nM.

With “UAGGACUUCGUAGGAUAUGUAUUUGAUUUCUACAUGAGGAUCACCCAUGUUUGCAUUUUUUUUUGACAGAAGGACGUGGUCGAA”, the “apparent Kd” value runs as follows: under setting [3], 30.3 nM; under setting [4], 17.3 nM.

“CACGUACAUGAGGAUCACCCAUGUUAGGAUAUGCCGGGUAAGAGAAAACUAAAAAUCCGUAGAAGGGACGAAAC”: the “apparent Kd” value by setting is: under setting [1], 34.1 nM; under setting [2], 33.8 nM.
